EWS-Fli block: blocks EWS/Fli oncoprotein-driven transcription; A673 NR0B1-luciferase reporter, viability-normalised; actives 0.67% (n = 350,000); inhibition, % at 12.6 µM;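 active = mean inhibition of at least 50% after viability correction, with every replicate also passing that limit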;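 also: firefly luciferase signal divided by Alamar Blue viability fluorescence both relative to DMSO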
FN deposit inh: fibronectin deposition inhibition; AH1F fibroblasts, Alexa488-fibronectin deposition fluorescence, overnight; inhibition, % at 12.6 µM; actives 0.086% (n = 350,000); AID 743247;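 active = mean inhibition across replicates of 30% or more, regardless of how many single replicates reach that level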
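Measured by – fluorescence 485/525 nm · System – AH1F fibroblast monolayer, labelled fibronectin deposition · Amount – 10000 cells per well · Buffer or medium – serum-reduced DMEM (2% serum) · Doses – single dose, pinned · Also added – fluorescent fibronectin at 24 nM final · Schedule – 1 h cell attachment, overnight exposure to compound and label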
F508del corr: correctors of CFTR F508del function in bronchial epithelial cells; CFBE cells, YFP halide quenching; stimulated with forskolin plus potentiator P3; % fluorescence drop versus neutral controls; AID 720511; actives 0.36% (n = 350,000); activity (quench increase), % at 7.58 µM;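 active = mean added fluorescence quench of at least 8% versus neutral control, with both replicates also reaching 8%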;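 also: cells transiently co-express mutant CFTR-F508del with the halide-sensitive YFP; corrector assay measuring rescue of mutant channel to the surface after 24 h compound exposure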
Env fusion inh: HIV envelope-mediated fusion inhibition; HeLa-JRFL Env/CEM21 cell fusion, luciferase; inhibition, % at 12.3 µM; actives 1.1% (n = 360,000); AID 651610;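 active = mean replicate inhibition score of at least 50 and every replicate individually at or above 50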
PAX8 inh HTS: PAX8 transcriptional activity inhibition. RMG-I TPO-luciferase reporter, SteadyGlo, 24 h. AID 652154. inhibition, % at 12.6 µM. actives 1.2% (n = 360,000);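 active = mean replicate inhibition at least 60% with every replicate also reaching 60%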;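 also: luciferase light reporting Pax8 driven TPO promoter activity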
PGC1a acetyl inh: modulators of PGC1a acetylation; U2OS PGC1a acetylation, AlphaScreen anti-acetyl-lysine; with virally co-expressed GCN5 acetyltransferase; actives 0.17% (n = 350,000); AID 651687; inhibition, % at 15.6 µM;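 active = every replicate shows inhibition of at least 40%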
Each line names hits and unclear results; the compound was inactive in the other large screens; [ ] = another dose, or the depositor's remark. The list is not random: actives were taken first. Their share in the collection is about 2.3%.

CCc1ccc(-c2nc(C(N)=O)c3[nH]c(=O)n(-c4ccccc4OC)c3n2)cc1	EWS-Fli block 63, F508del corr 8.9
CO[C@@H]1CN(C)C(=O)c2ccc(NS(C)(=O)=O)cc2OC[C@@H](C)N(C(=O)C2CCCCC2)C[C@H]1C	Env fusion inh 66[16.7 µM]
CC1CN(C(=O)c2cc(S(=O)(=O)N(C)c3ccc(F)cc3)ccc2Cl)CC(C)O1 (stereo unspecified)	Env fusion inh 61 (no result: FN deposit inh)
C[C@@H]1CN([C@H](C)CO)C(=O)c2cc(NC(=O)Nc3ccccc3)ccc2O[C@@H](C)CCCCO[C@@H]1CN(C)C(=O)Cc1ccccc1	none
C[C@@H]1CN([C@H](C)CO)C(=O)c2cc(NC(=O)Nc3ccc4c(c3)OCO4)ccc2O[C@@H](C)CCCCO[C@@H]1CN(C)Cc1ccc(C(F)(F)F)cc1	Env fusion inh inconclusive, PAX8 inh HTS 66 (no result: FN deposit inh)
C[C@@H]1CN([C@@H](C)CO)S(=O)(=O)c2ccc(-c3ccc(F)cc3)cc2O[C@@H]1CN(C)C(=O)Nc1ccccc1F	none (no result: FN deposit inh, PAX8 inh HTS)
COc1ccc(/C=C/C(=O)c2ccc([N+](=O)[O-])o2)cc1OC	EWS-Fli block 62.2, FN deposit inh 35.3, PAX8 inh HTS 111.6 (no result: PGC1a acetyl inh)
COc1ccc(S(=O)(=O)N[C@H]2C=C[C@@H](CC(=O)NCCc3ccncc3)O[C@H]2CO)cc1	none (no result: EWS-Fli block, Env fusion inh, PAX8 inh HTS)
COc1ccccc1CNC(=O)C[C@@H]1C[C@@H]2c3cc(NS(=O)(=O)c4ccc(F)cc4)ccc3O[C@@H]2[C@@H](CO)O1	none (no result: FN deposit inh)
COc1ccc(NC(=O)N2CC3(C2)CN(C(=O)C2CCC2)[C@H](CO)c2c3c3ccc(OC)cc3n2C)cc1	none (no result: FN deposit inh, Env fusion inh)
O=c1cc(-c2ccccc2)[nH]c2ccc(F)cc12	EWS-Fli block 58, F508del corr 8.6
COc1ccc(CN(C)C[C@H]2OCCCC[C@H](C)Oc3ccc(NC(=O)NC4CCCCC4)cc3C(=O)N([C@H](C)CO)C[C@@H]2C)cc1	none (no result: PAX8 inh HTS)
CN(C)c1cc[n+](Cc2c(Cl)cccc2Cl)cc1	Env fusion inh 58 (no result: EWS-Fli block, F508del corr, PGC1a acetyl inh)
CC[C@H]1C/C=C\C[C@H](CC)NC(=O)[C@@H](C)CC(=O)N1	none (no result: EWS-Fli block, F508del corr, Env fusion inh, PAX8 inh HTS, PGC1a acetyl inh)
CCC(C)c1ccc(NC(=O)COC(=O)CCNC(=O)c2ccco2)cc1 (stereo unspecified)	none (no result: FN deposit inh, Env fusion inh)
COn1c(SCc2ccc(C)cc2C)nc2ccccc2c1=O	Env fusion inh 57.3 (no result: EWS-Fli block, F508del corr, PAX8 inh HTS, PGC1a acetyl inh)
Cc1noc(C)c1S(=O)(=O)Nc1ccc2c(c1)CC(=O)N([C@@H](C)CO)C[C@@H](C)[C@H](CN(C)S(=O)(=O)c1cn(C)cn1)O2	none (no result: FN deposit inh)
Cn1c(=O)c2c(nc(SCC(=O)NCc3ccc4c(c3)OCO4)n2Cc2ccc(F)cc2)n(C)c1=O	Env fusion inh 137.5 (no result: EWS-Fli block, F508del corr)
COc1ccc(S(=O)(=O)Nc2ccc3c(c2)C(=O)N([C@@H](C)CO)C[C@@H](C)[C@@H](CN(C)Cc2ccc(C(F)(F)F)cc2)O3)cc1	none (no result: FN deposit inh, Env fusion inh, PAX8 inh HTS)
COc1cccc(C#Cc2ccc([C@@H]3[C@@H](CO)N(C(=O)C4CCCCC4)[C@H]3C#N)cc2)c1	PAX8 inh HTS 70
COc1cc(/C=C2/SC(=S)N(Cc3ccccc3)C2=O)ccc1OCC(=O)O	none (no result: PGC1a acetyl inh)
COC(=O)[C@@]1(C)[C@H]2C(=O)N(Cc3ccccc3)C(=O)[C@H]2[C@H]2CN=C(SCc3ccc(C)cc3)N21	Env fusion inh 65
c1ccc(CNc2c3ccccc3nc3ccccc23)cc1	F508del corr 10.9 (no result: PGC1a acetyl inh)
CC12CCC(=O)C=C1CCC1C2CCC2(C)C1CC1C3C(=O)N(Cc4ccccc4)C(=O)C3CC(=O)C12 (stereo unspecified)	Env fusion inh 61
C[C@H](CO)N1C[C@H](C)[C@@H](CN(C)S(C)(=O)=O)Oc2c(NC(=O)Cc3ccccc3)cccc2C1=O	FN deposit inh 30 (no result: PGC1a acetyl inh)
CN(C)C(=O)CSc1nnc(Cc2ccccc2)n1Cc1ccco1	none (no result: EWS-Fli block, F508del corr, PGC1a acetyl inh)
COc1cccc(C(=O)Nc2ccc3[nH]c(=O)[nH]c3c2)c1OC	Env fusion inh 60
O=C(C1CC1)N1C[C@@H]2[C@H](c3ccccc31)[C@@H](CO)N2C(=O)c1cccc(F)c1	none (no result: FN deposit inh, Env fusion inh)
CC(C)Cn1c(N)c(C(=O)CSc2nc3ccccc3n2C)c(=O)n(C)c1=O	none (no result: EWS-Fli block, FN deposit inh, F508del corr, PAX8 inh HTS)
CC(=O)C1=C(O)C(=O)N(c2ccc(C)cc2)C1c1ccc([N+](=O)[O-])cc1 (stereo unspecified)	none (no result: PGC1a acetyl inh)
